{"source": "ChEMBL document CHEMBL5661969", "about": "“Preclinical evaluation of a potent novel DNA-dependent protein kinase inhibitor NU7441” (Cancer Res, 2006)", "key": {"[1]": {"molecular_target": "DNA-dependent protein kinase catalytic subunit (Homo sapiens, UniProt P78527)", "sequence (P78527 whole entry)": "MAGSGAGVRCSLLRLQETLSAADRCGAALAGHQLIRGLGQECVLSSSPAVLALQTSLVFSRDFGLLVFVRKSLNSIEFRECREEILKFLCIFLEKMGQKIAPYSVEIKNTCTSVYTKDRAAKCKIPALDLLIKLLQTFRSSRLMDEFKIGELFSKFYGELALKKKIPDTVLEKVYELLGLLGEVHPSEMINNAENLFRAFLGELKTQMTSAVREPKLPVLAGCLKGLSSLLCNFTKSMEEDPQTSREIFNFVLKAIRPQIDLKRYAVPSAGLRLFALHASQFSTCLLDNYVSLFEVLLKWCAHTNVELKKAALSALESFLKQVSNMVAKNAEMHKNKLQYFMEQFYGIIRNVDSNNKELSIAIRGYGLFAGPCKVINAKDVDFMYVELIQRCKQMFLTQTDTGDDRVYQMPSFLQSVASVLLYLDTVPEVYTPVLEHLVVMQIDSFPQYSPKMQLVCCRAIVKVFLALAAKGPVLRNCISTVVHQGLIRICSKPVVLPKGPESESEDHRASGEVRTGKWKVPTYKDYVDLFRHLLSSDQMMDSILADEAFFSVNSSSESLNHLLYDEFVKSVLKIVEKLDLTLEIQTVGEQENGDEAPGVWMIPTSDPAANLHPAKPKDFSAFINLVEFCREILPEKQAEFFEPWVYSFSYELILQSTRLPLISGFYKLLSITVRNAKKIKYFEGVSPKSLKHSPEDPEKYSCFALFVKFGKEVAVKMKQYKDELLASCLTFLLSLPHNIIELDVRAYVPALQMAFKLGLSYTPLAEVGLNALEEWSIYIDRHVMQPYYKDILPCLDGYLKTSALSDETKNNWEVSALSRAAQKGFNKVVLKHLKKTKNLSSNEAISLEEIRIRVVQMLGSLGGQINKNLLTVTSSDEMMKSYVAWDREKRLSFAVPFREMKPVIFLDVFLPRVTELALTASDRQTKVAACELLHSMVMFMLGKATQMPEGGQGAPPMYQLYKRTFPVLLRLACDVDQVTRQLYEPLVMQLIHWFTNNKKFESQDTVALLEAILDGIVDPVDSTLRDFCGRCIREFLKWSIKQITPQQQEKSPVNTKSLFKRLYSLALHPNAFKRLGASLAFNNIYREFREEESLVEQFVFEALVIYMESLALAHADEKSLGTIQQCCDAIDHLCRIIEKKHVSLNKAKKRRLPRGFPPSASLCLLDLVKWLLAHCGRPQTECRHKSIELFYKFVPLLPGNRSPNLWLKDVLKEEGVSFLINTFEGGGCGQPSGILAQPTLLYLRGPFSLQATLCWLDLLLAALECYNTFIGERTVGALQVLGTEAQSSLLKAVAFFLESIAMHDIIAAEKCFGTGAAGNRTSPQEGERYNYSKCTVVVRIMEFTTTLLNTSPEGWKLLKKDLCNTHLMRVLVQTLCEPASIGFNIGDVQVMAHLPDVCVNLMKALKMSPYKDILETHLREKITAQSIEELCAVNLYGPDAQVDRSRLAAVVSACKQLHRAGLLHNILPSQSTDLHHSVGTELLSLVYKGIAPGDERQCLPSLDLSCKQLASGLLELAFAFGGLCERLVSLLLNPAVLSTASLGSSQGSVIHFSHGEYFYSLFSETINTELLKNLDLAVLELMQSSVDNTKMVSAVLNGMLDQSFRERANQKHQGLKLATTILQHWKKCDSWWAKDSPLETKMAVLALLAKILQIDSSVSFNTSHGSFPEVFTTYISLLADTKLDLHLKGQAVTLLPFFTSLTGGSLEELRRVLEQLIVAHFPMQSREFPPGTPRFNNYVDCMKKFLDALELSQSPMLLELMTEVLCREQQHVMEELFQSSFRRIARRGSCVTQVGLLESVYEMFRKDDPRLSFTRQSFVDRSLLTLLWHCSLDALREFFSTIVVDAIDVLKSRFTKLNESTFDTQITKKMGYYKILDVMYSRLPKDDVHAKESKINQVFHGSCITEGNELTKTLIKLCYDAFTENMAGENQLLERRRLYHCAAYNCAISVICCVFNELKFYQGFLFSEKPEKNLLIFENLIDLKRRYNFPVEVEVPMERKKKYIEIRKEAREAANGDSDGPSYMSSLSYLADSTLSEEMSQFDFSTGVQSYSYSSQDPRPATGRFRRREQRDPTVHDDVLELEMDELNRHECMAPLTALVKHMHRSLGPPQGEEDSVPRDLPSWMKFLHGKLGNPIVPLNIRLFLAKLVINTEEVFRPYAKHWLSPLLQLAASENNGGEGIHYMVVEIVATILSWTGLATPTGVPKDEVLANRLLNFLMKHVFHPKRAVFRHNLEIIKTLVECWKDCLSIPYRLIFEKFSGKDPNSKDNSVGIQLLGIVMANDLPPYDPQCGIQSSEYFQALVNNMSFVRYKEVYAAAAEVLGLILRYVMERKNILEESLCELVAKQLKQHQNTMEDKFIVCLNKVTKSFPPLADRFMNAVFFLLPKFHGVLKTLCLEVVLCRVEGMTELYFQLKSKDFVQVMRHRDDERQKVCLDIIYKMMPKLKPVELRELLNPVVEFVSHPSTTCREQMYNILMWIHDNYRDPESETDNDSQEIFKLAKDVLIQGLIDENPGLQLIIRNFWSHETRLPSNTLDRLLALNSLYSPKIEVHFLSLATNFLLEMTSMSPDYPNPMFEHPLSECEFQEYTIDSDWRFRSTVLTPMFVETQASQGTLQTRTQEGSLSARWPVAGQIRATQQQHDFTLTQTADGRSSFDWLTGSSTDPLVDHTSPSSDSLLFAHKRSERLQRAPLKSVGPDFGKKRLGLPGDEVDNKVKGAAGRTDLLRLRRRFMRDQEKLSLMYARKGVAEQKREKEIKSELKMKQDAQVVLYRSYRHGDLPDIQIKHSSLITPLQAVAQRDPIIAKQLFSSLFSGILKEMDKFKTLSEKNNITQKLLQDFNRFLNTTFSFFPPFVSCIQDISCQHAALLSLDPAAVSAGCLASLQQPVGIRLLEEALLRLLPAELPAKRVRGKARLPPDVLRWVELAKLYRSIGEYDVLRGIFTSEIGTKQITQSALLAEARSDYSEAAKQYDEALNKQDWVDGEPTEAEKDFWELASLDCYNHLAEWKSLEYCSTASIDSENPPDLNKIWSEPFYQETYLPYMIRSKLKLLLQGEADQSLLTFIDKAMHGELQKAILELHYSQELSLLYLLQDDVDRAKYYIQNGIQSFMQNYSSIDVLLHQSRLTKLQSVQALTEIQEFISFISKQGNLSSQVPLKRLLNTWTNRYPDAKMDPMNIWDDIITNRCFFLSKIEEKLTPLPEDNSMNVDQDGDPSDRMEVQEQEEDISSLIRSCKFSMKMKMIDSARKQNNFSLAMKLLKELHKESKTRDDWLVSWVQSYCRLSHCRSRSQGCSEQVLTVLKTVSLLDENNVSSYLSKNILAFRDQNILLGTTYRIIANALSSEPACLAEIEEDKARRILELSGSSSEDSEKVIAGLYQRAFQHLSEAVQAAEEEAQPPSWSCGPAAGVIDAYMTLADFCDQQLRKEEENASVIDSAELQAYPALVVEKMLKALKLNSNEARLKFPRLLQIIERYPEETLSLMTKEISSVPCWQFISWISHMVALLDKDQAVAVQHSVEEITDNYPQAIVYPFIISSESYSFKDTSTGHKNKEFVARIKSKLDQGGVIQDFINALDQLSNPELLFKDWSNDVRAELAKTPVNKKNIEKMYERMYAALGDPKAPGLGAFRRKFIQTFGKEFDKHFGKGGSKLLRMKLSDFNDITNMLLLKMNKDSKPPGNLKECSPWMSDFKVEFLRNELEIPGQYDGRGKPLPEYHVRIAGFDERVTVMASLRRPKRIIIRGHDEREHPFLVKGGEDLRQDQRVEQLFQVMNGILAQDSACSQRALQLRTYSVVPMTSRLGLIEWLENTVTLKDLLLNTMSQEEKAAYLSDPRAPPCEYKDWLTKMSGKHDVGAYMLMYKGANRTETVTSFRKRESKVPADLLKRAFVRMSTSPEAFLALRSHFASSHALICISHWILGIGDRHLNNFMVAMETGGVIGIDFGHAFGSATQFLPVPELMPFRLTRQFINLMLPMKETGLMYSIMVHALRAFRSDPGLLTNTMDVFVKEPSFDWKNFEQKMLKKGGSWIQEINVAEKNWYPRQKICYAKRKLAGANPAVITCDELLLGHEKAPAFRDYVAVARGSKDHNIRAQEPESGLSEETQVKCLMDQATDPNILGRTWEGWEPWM", "settings": "LoVo, dose 1.0 µmol/L, time 17.0 hrs"}, "[2]": {"assay": "Clearance in BALB/c mouse at 5 mg/kg, iv by HPLC analysis", "assay_type": "ADME, organism-based", "settings": "in vivo", "procedure,_shortened": "(§1)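 Female BALB/c mice dosed 5 mg/kg i.v. in 10% DMSO/10% cyclodextrin in saline, or 10 mg/kg i.p. or orally at 1 mg/mL in 40% PEG400/saline. Plasma taken at 5, 10, 15, 30, 60, 90, 120, 180, 240 and 360 min, three mice per time. Acetonitrile precipitation, C18 HPLC with UV detection at 329 nm against a plasma standard curve. Parameters derived from mean concentrations.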"}, "[3]": {"assay": "AUCinfinity in BALB/c mouse at 10 mg/kg, po by HPLC analysis", "assay_type": "ADME, organism-based", "settings": "in vivo", "procedure,_shortened": "as §1"}, "[4]": {"assay": "Ratio of drug level in kidney to plasma of human SW620 cell xenografted athymic nude CD1 mouse at 10 mg/kg, ip measured after 240 mins by HPLC analysis", "assay_type": "ADME, organism-based", "procedure,_shortened": "(§2)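 Female CD-1 nu/nu mice bearing s.c. flank SW620 tumours (1×10^7 cells, ~650 mm³ at 10–14 days) given 10 mg/kg i.p. Tissues snap frozen, homogenised 1:3 in PBS. Acetonitrile precipitation, C18 HPLC with acetate pH 5/acetonitrile 75:25 mobile phase, UV 329 nm; tissue levels by method of addition. Tissue/plasma ratio, mean of three mice per time.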"}, "[5]": {"assay": "Toxicity in human SW620 cell xenografted athymic nude CD1 mouse assessed as maximum body weight loss at 10 mg/kg, ip administered 5 times daily for 5 days relative to control", "assay_type": "organism-based, SW-620", "settings": "in vivo, 120 h, time 5 day", "procedure,_shortened": "(§3)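 CD-1 nude mice carry palpable s.c. SW620 xenografts (~5×5 mm, 8-10 days), five per group. Treated i.p. daily for 5 days with saline, agent in 40% PEG 400/saline, etoposide phosphate 11.35 mg/kg (equal to 10 mg/kg etoposide), or both, agent given immediately before etoposide phosphate. Read-outs are median relative tumour volume, time to 4× volume (growth delay) and body weight.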"}, "[6]": {"assay": "AUCinfinity in BALB/c mouse at 10 mg/kg, ip by HPLC analysis", "assay_type": "ADME, organism-based", "settings": "in vivo", "procedure,_shortened": "as §1"}, "[7]": {"assay": "Ratio of drug level in liver to plasma of human SW620 cell xenografted athymic nude CD1 mouse at 10 mg/kg, ip measured after 240 mins by HPLC analysis", "assay_type": "ADME, organism-based", "procedure,_shortened": "as §2"}, "[8]": {"assay": "Cmax in BALB/c mouse at 10 mg/kg, ip by HPLC analysis", "assay_type": "ADME, organism-based", "settings": "in vivo", "procedure,_shortened": "as §1"}, "[9]": {"assay": "Bioavailability in BALB/c mouse at 10 mg/kg, ip by HPLC analysis", "assay_type": "ADME, organism-based", "settings": "in vivo", "procedure,_shortened": "as §1"}, "[10]": {"test_system": "LoVo", "assay": "Cell cycle arrest in human LoVo cells assessed as reduction in S-phase cell population at 1 umol/L measured after 1 hr by propidium iodide staining based flow cytometry relative to control", "assay_type": "toxicity", "parameters": "scale not given: the % may be the effect or the level left", "settings": "1 µM, dose 1 µmol/L", "procedure,_shortened": "(§4)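 Asynchronous SW620 or LoVo cells, seeded 24 h earlier, given control or 1 μmol/L agent medium for 1 h before ionizing radiation, etoposide or doxorubicin, then incubated a further 16 h. Cells fixed in 70% ethanol, stained with propidium iodide (400 μg/mL) plus RNase (1 mg/mL), and analysed by 488 nm flow cytometry.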"}, "[11]": {"assay": "Ratio of drug level in spleen to plasma of human SW620 cell xenografted athymic nude CD1 mouse at 10 mg/kg, ip measured after 90 mins by HPLC analysis", "assay_type": "ADME, organism-based", "procedure,_shortened": "as §2"}, "[12]": {"assay": "Tmax in BALB/c mouse at 10 mg/kg, ip by HPLC analysis", "assay_type": "ADME, organism-based", "settings": "in vivo", "procedure,_shortened": "as §1"}, "[13]": {"assay": "AUClast in BALB/c mouse at 5 mg/kg, iv by HPLC analysis", "assay_type": "ADME, organism-based", "settings": "in vivo", "procedure,_shortened": "as §1"}, "[14]": {"assay": "Ratio of drug level in kidney to plasma of human SW620 cell xenografted athymic nude CD1 mouse at 10 mg/kg, ip measured after 30 mins by HPLC analysis", "assay_type": "ADME, organism-based", "settings": "kidney and plasma", "procedure,_shortened": "as §2"}, "[15]": {"assay": "Ratio of drug level in brain to plasma of human SW620 cell xenografted athymic nude CD1 mouse at 10 mg/kg, ip measured after 90 mins by HPLC analysis", "assay_type": "ADME, organism-based", "settings": "brain and plasma, read-out: BPR", "procedure,_shortened": "as §2"}, "[16]": {"test_system": "LoVo", "assay": "Cell cycle arrest in human LoVo cells assessed as increase in G1-phase cell population at 1 umol/L measured after 1 hr by propidium iodide staining based flow cytometry relative to control", "assay_type": "toxicity", "settings": "1 µM, dose 1 µmol/L", "procedure,_shortened": "as §4"}, "[17]": {"test_system": "SW-620", "assay": "Cell cycle arrest in human SW620 cells assessed as increase in G1-phase cell population at 1 umol/L measured after 16 hrs by propidium iodide staining based flow cytometry relative to control", "settings": "sw-620, 16 h, 1 µM"}, "[18]": {"assay": "In vivo inhibition of DNA-PK in human SW620 cells xenografted athymic nude CD1 mouse assessed as potentiation of etoposide phosphate-induced antitumor activity at 10 mg/kg, ip administered 5 times daily for 5 days relative to control", "assay_type": "functional, SW-620", "settings": "time 5 day", "procedure,_shortened": "as §3"}, "[19]": {"assay": "Ratio of drug level in spleen to plasma of human SW620 cell xenografted athymic nude CD1 mouse at 10 mg/kg, ip measured after 60 mins by HPLC analysis", "assay_type": "ADME, organism-based", "procedure,_shortened": "as §2"}, "[20]": {"assay": "Inhibition of DNA-PK in Chinese hamster DNA-PK proficient V3-YAC cells assessed as potentiation of ionizing radiation-induced cytotoxicity by measuring fold change in radiation LD90 at 0.5 umol/L preincubated for 1 hr followed by gamma-irradiation and measured after 16 hrs by crystal violet staining based assay relative to radiation alone", "parameters": "species or system Cricetulus griseus", "settings": "dose 0.5 µmol/L; time 17 hrs; condition cancer", "procedure,_shortened": "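V3-YAC Chinese hamster ovary cells (human DNA-PKcs YAC, kept in 500 μg/mL G-418), RPMI 1640/10% FBS. Cells reseeded drug-free, colonies crystal violet stained after 10–14 days; LD90 ratio without/with inhibitor (DMR90).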"}, "[21]": {"assay": "Growth inhibition of human LoVo cells at 1 umol/L measured after 5 days by crystal violet staining based assay relative to control", "assay_type": "toxicity, cell-based", "settings": "dose 1 µmol/L, time 5 day, read-out: GI", "procedure,_shortened": "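LoVo and SW620 cells in 96-well plates under 5-day continuous exposure to agent, and growth measured relative to control.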"}, "[22]": {"assay": "Cmax in BALB/c mouse at 5 mg/kg, iv by HPLC analysis", "assay_type": "ADME, organism-based", "settings": "in vivo", "procedure,_shortened": "as §1"}, "[23]": {"assay": "AUCinfinity in BALB/c mouse at 5 mg/kg, iv by HPLC analysis", "assay_type": "ADME, organism-based", "settings": "in vivo", "procedure,_shortened": "as §1"}, "[24]": {"assay": "Cytotoxicity against Chinese hamster DNA-PK proficient V3-YAC cells assessed as cell survival at 0.5 umol/L measured after 16 hrs by crystal violet staining based assay relative to control", "assay_type": "toxicity, Cricetulus griseus", "settings": "dose 0.5 µmol/L, read-out: Activity", "procedure,_shortened": "(§5)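 Exponentially growing cells exposed 16 h to agent (0.5 or 1.0 μmol/L), with or without etoposide or doxorubicin, at 0.5% DMSO final; controls get DMSO alone. Cells are then trypsinized, reseeded at 100–100,000 per dish in drug-free medium and grown 10–14 days. Colonies stained with crystal violet and counted automatically.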"}, "[25]": {"assay": "Elimination half life in BALB/c mouse at 10 mg/kg, ip by HPLC analysis", "assay_type": "ADME, organism-based", "settings": "in vivo, read-out: beta t1/2", "procedure,_shortened": "as §1"}, "[26]": {"assay": "Cytotoxicity against Chinese hamster DNA-PK deficient V3 cells assessed as cell survival at 0.5 umol/L measured after 16 hrs by crystal violet staining based assay relative to control", "assay_type": "toxicity, Cricetulus griseus", "settings": "dose 0.5 µmol/L, read-out: Activity", "procedure,_shortened": "as §5"}, "[27]": {"assay": "Elimination half life in BALB/c mouse at 5 mg/kg, iv by HPLC analysis", "assay_type": "ADME, organism-based", "settings": "in vivo, read-out: beta t1/2", "procedure,_shortened": "as §1"}}, "data": [{"smiles": "O=c1cc(N2CCOCC2)oc2c(-c3cccc4c3sc3ccccc34)cccc12", "values": [{"measurement": "LD90", "setting": "[1]", "value": 1, "unit": "Gy"}, {"measurement": "clearance", "setting": "[2]", "value": 65, "unit": "mL/min/kg"}, {"measurement": "AUC(0-inf)", "setting": "[3]", "value": 1200, "unit": "ng·h/mL"}, {"measurement": "Kp at 4 h", "setting": "[4]", "value": 1}, {"measurement": "Activity", "setting": "[5]", "value": 12, "unit": "%"}, {"measurement": "AUC(0-inf)", "setting": "[6]", "value": 2530, "unit": "ng·h/mL"}, {"measurement": "Kp at 4 h", "setting": "[7]", "value": 5}, {"measurement": "Cmax", "setting": "[8]", "value": 2400, "unit": "ng/mL"}, {"measurement": "bioavailability", "setting": "[9]", "value": 100, "unit": "%"}, {"measurement": "Activity", "setting": "[10]", "value": 72, "unit": "%"}, {"measurement": "Kp at 1.5 h", "setting": "[11]", "value": 8.7}, {"measurement": "Tmax", "setting": "[12]", "value": 5, "unit": "min"}, {"measurement": "AUC(0-t)", "setting": "[13]", "value": 1270, "unit": "ng·h/mL"}, {"measurement": "Kp at 0.5 h", "setting": "[14]", "value": 3.4}, {"measurement": "Kp at 1.5 h", "setting": "[15]", "value": 3}, {"measurement": "Activity", "setting": "[16]", "value": 54, "unit": "%"}, {"measurement": "Activity", "setting": "[17]", "value": 15, "unit": "%"}, {"measurement": "Efficacy", "setting": "[18]", "value": 100, "unit": "%"}, {"measurement": "Kp at 1 h", "setting": "[19]", "value": 3.2}, {"measurement": "fold change (FC)", "setting": "[20]", "value": 1.6}, {"measurement": "inhibition at 120 h, 1 µM", "setting": "[21]", "value": 78, "unit": "%"}, {"measurement": "Cmax", "setting": "[22]", "value": 1600, "unit": "ng/mL"}, {"measurement": "AUC(0-inf)", "setting": "[23]", "value": 1300, "unit": "ng·h/mL"}, {"measurement": "viability at 16 h, 0.5 µM", "setting": "[24]", "value": 97, "unit": "%"}, {"measurement": "half-life", "setting": "[25]", "value": 53, "unit": "min"}, {"measurement": "viability at 16 h, 0.5 µM", "setting": "[26]", "value": 94, "unit": "%"}, {"measurement": "half-life", "setting": "[27]", "value": 46, "unit": "min"}]}]}
